Assay outcomes deposited in PubChem by SRMLSC.
The entries come from a sample that favours hits as a whole.
HUVEC inhibit – human endothelial cell proliferation inhibition; HUVEC proliferation, CellTiter-Glo luminescence, 72 h; hits give low values; viability, % at 10 µM (by protocol); 86,000 compounds, 1.1% hits; AID 648;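 active means viability at or below 30%; inactive means viability above 30%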;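 further: 100% = median luminescence of DMSO-only cell control wells on each plate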
Fibroblast inh – blocks proliferation of human lung fibroblasts. LL 47 human lung fibroblast viability, ATP luminescence; hits give low values. viability, % at 10 µM. 85,000 compounds, 1.1% hits. AID 719;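 active means viability at or below 50% in the single dose screen; inactive means viability above 50%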;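 further: compound exposure lasted 72 h before the ATP readout; 100% = median luminescence of untreated cell-only wells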
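Material: Human LL 47 lung fibroblast cells | Input: 1,150 cells/well | Buffer or medium: IMEM plus 15% FBS | Compound dosing: 0.1% DMSO in all compound wells | Times: Overnight cell rest, 72 h compound treatment at 37 °C | Signal: CellTiter-Glo luminescence measuring cellular ATP | Measure: % viability versus median cells-only luminescence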
HCT116 PTEN-null – growth suppressors of cells with PTEN tumor suppressor deletion; HCT116 PTEN-null viability, CellTiter-Glo, 60 h; hits give low values; viability, % at 10 µM; 140,000 compounds, 1.2% hits; AID 827;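 active means viability at or below a set limit, 4 SD under the median of all tested compounds, cut at about 3.7% in these data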;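 further: PTEN knockout HCT116 line with beta catenin targeted HCT116 as companion control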
H69AR inhibit – blocks growth of human H69AR lung tumor cells | H69AR lung tumor viability, ATP luminescence, 72 h; hits give low values | viability, % at 10 µM | 85,000 compounds, 6% hits;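 active means viability at or below 40%; inactive means viability above 40%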;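 further: multidrug resistant small cell line overexpressing MRP-1 efflux transporter; 100% = mean luminescence of untreated control wells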
bCat KO growth – beta-catenin-lacking colon tumor cell growth suppression | HCT116 beta-catenin knockout viability, CellTiter-Glo, 60 h; hits give low values | viability, % at 10 µM | 140,000 compounds, 1.5% hits | AID 818;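 active means viability at or under a set limit, the compound median less 4 SD, cut at about 6% in these data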;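 further: 0% = Hyamine 1622 control at 20 µM and 100% = untreated cell control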
* marks the source's active call; other numbers are inactive results; . = not tested or not shown.

SMILES	HUVEC inhibit	Fibroblast inh	HCT116 PTEN-null	H69AR inhibit	bCat KO growth
COc1ccc(-c2ccc(C#N)c(SCC(=O)NCCc3ccccc3)n2)cc1OC	.	.	4	.	5.7*
CCc1c(C)nc2ncnn2c1NCCc1ccc(OC)cc1	80	68	15	13*	15
c1ccc(-c2ccccc2-c2nc(-c3cccnc3)no2)cc1	76	95	85	76	97
Cn1c(NC(=O)c2cccc(Cn3cc(Cl)cn3)c2)nc2ccccc21	72	50*	85	37*	92
O=C(N/N=C/c1ccc2c(c1)OCO2)c1cc(-c2ccccc2)nc2ccccc12	.	.	92	.	95
O=C(N/C(=C\c1cccnc1)C(=O)N1CCOCC1)c1cccc(Br)c1	.	.	94	.	97
COc1ccc2c(c1)c(=O)cc(-c1ccccc1)n2C	83	106	90	55	81
O=C(N/N=C/c1c[nH]c2ccccc12)c1cc(-c2ccc(-c3ccccc3)cc2)n[nH]1	.	.	1.3*	.	1.1*
COC(=O)/C(=C1/Oc2ccc(C(C)(C)C)cc2S1)C(F)(F)F	.	.	104	.	98
CCOC(=O)C(C)Oc1cccc2c(=O)n(CC(=O)Nc3ccc4c(c3)OCCO4)ccc12 (stereo not drawn)	83	94	88	82	94
CCN(c1cccc(C)c1)S(=O)(=O)c1ccc2c(c1)CCN2C(C)=O	71	70	35	29*	40
COc1ccc(C(=O)c2sc(NC(C)C)nc2N)cc1OC	106	104	59	81	70
CC1CN(C(=O)c2c(Br)cnn2C)CC(C)O1 (stereo not drawn)	.	.	97	.	86
CCN(CCO)Cc1csc2ccc(Br)cc12	.	.	84	.	86
CC(Sc1nc(N(C)C)nc(N2CCOCC2)n1)C(=O)Nc1ccccc1 (stereo not drawn)	102	94	95	31*	109
CC(C)NC(=O)C1(c2ccccc2)CC1(Cl)Cl (stereo not drawn)	.	.	95	.	86
COc1cc(C(=O)O/N=C2/C=C(C)C(=O)C=C2C)cc(OC)c1OC	.	.	6	.	3.6*
CC(NC(=O)N(Cc1ccccc1)Cc1ccc2c(c1)OCO2)(C(F)(F)F)C(F)(F)F	102	95	88	74	95
Clc1ccc(-c2nn3c(-c4ccccn4)nnc3s2)c(Cl)c1	96	100	.	68	.
O=C(NCc1ccc2c(c1)OCO2)C1CCC(CNS(=O)(=O)c2cccc3nsnc23)CC1 (stereo not drawn)	59	44*	96	96	85
COC(=O)c1ccc2c(c1)N(Cc1nc(-c3cccc(Cl)c3)oc1C)C(=O)C1CCCN21 (stereo not drawn)	83	85	.	68	.
COc1ccc(C2C(=O)N(CCc3ccccc3)CC(=O)N2C2CCCC2)cc1 (stereo not drawn)	89	87	69	35*	81
CCCN(CCC)S(=O)(=O)c1ccc(C(=O)Nc2nnc(-c3cccc(OC)c3)o2)cc1	1.7*	12*	10	16*	10
CC1=C/C(=N\Nc2ccccc2[N+](=O)[O-])CC(C)(C)C1	.	.	81	.	83
NC(=O)C(c1ccc(Cl)cc1Cl)c1ncc(C(F)(F)F)cc1Cl (stereo not drawn)	.	.	90	.	90
SMILES	HUVEC inhibit	Fibroblast inh	HCT116 PTEN-null	H69AR inhibit	bCat KO growth
O=c1[nH]c(Nc2nc3ccccc3o2)nc2c1CCCC2	55	5.6*	2.8*	17*	3.3*
CC1CCCN(c2oc(-c3cccc4ccccc34)nc2C#N)C1 (stereo not drawn)	96	47*	95	95	89
N#CC(C#N)=C1C=CC=CN1/C(=C\c1ccco1)C(=O)c1ccc(-c2ccccc2)cc1	.	.	1.5*	.	1.7*
O=C(O)c1cn(-c2ccc(F)c(F)c2)c2c(F)c(F)c(F)c(F)c2c1=O	.	.	76	.	65
COc1ccc(N2C(=O)NC3CC2(C)Oc2ccc(Cl)cc23)cc1OC (stereo not drawn)	96	91	72	26*	77
CCOC(=O)C1CCN(C(=O)Nc2ccc3nc(-c4ccco4)c(-c4ccco4)nc3c2)CC1	75	93	77	38*	76
CCOc1ccc(NC(=O)CSC(N)=O)cc1	47	102	97	15*	87
CCC(C(=O)O/N=C(\N)c1ccccc1)c1ccccc1 (stereo not drawn)	75	74	93	1.2*	85
